Laboratory results from ChEMBL document CHEMBL1124246, “Evaluation of the side arm of (naphthylvinyl)pyridinium inhibitors of choline acetyltransferase” (J Med Chem, 1988).
The source made the active and inactive calls. The calls are words filed in the database; no cut-off is given here.

Assays:
[1] = Degree of specificity expressed as the ratio of I50 of AChE to I50 of ChAT
In short: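 Ratio of AChE I50 to ChAT I50. ChAT: partially purified rat brain enzyme, 3 min at 37 °C, 0.1 mM [14C]acetyl-CoA, 5 mM choline. AChE: commercial enzyme, 10 min at 37 °C, [14C]acetylcholine, 1% Triton-X. Radiometric read-out for both; inhibitors tested 10^-3–10^-8 M.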

Acetylcholinesterase = target: T1, Acetylcholinesterase (Rattus norvegicus, UniProt P37136); assay: Inhibition of acetylcholinesterase (AChE) activity; conditions: read-out: I50
T1 sequence (P37136 whole entry): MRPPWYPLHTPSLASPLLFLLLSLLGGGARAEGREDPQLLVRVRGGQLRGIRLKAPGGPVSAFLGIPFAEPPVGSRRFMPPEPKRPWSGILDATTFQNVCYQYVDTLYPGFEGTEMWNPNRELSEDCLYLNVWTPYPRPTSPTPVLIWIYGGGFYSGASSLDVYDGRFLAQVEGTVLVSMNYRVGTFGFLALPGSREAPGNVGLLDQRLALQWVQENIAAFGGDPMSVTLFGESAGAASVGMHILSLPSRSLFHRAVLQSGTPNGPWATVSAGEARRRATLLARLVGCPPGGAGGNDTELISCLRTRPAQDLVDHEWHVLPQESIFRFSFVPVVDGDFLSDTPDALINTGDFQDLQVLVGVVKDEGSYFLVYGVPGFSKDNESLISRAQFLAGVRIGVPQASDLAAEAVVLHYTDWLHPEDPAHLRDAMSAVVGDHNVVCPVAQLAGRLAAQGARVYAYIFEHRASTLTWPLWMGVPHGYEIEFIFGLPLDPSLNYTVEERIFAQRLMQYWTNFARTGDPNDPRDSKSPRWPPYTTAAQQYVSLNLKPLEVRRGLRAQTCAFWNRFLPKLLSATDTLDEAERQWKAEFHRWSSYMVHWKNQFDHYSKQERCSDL

[2] = target: T2, Choline O-acetyltransferase (Rattus norvegicus, UniProt P32738); assay: (§1) Inhibition of choline acetyltransferase (ChAT) activity; conditions: read-out: I50
T2 sequence (P32738 whole entry): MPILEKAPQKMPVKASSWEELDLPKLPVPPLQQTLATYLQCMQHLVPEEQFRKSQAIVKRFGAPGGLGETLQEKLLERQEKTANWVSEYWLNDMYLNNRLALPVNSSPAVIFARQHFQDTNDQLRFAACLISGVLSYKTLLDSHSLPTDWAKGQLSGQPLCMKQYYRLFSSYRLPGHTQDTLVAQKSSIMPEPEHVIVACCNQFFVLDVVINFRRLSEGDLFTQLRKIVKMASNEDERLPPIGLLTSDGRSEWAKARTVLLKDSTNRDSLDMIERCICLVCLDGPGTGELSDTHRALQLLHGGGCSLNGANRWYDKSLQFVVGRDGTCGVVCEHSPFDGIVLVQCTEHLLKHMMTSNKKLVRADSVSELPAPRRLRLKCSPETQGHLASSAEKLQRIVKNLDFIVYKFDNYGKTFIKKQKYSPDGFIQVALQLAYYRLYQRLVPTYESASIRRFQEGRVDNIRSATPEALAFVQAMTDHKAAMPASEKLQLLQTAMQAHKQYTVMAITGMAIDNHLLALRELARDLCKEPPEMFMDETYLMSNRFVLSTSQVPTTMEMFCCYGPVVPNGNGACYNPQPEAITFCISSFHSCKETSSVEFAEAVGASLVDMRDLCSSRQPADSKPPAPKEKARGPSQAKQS

[3] = target: T3, Choline O-acetyltransferase (Rattus norvegicus) (UniProt P32738); assay: Inhibition of choline acetyltransferase (ChAT) activity; NI is no inhibition observed up to 0.001 M
T3 sequence (whole entry): T2 sequence (P32738 whole entry)

[4] = target: T2, Choline O-acetyltransferase; assay: as §1; conditions: read-out: I50; remark: listed apart in the source
In short: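 Rat brain enzyme, partially purified (through CM-Sephadex batch elution), stored -20 °C, diluted for linear kinetics. Radiolabelled product counted by scintillation. Inhibitors tested 10^-3–10^-8 M; I50 reported.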

[5] = target: T4, Acetylcholinesterase (Rattus norvegicus) (UniProt P37136)
T4 sequence (whole entry): T1 sequence (P37136 whole entry)

Work on `CCOC(=O)C[n+]1ccc(/C=C/c2cccc3ccccc23)cc1` yielded a Ratio [1] of 32, an IC50 (Acetylcholinesterase) of 32 µM and an IC50 [2] of 1 µM.
`CCCCCCC(C)OC(=O)CC(=O)C[n+]1ccc(/C=C/c2cccc3ccccc23)cc1` (stereo not given) gave a Ratio [1] of 7, an IC50 (Acetylcholinesterase) of 350 µM and an IC50 [2] of 50 µM.
Compound `Cc1c[n+](CCC(=O)O)ccc1/C=C/c1cccc2ccccc12` has a Ratio [1] of 17, an IC50 (Acetylcholinesterase) of 750 µM and an IC50 [2] of 45 µM.
`CCCC[n+]1ccc(/C=C/c2cccc3ccccc23)cc1` gave a Ratio [1] of 11, an IC50 (Acetylcholinesterase) of 3.9 µM and an IC50 [2] of 0.37 µM.
With `C[N+]1=CC=NC1/C=C/c1cccc2ccccc12` (stereo not given) the I50 [3] was “inactive” and the IC50 (Acetylcholinesterase) was 51 µM.
In the case of `CCNC(=O)NC(=O)CBr`, the IC50 [4] is reported as 250 µM and the I50 [5] is reported as “inactive”.
For `CCNC(=O)NC(=O)C[n+]1ccc(/C=C/c2cccc3ccccc23)cc1`, the Ratio [1] was 33, the IC50 (Acetylcholinesterase) was 130 µM and the IC50 [2] was 3.9 µM.
For `O=C(O)C[n+]1ccc(/C=C/c2cccc3ccccc23)cc1`, the Ratio [1] was over 22, the I50 [5] was “inactive” and the IC50 [2] was 46 µM.
Compound `Cc1c[n+](CCO)ccc1/C=C/c1cccc2ccccc12` has a Ratio [1] of 16, an IC50 (Acetylcholinesterase) of 27 µM and an IC50 [2] of 1.7 µM.
Work on `CCC[n+]1ccc(/C=C/c2cccc3ccccc23)cc1` yielded a Ratio [1] of 92, an IC50 (Acetylcholinesterase) of 17.5 µM and an IC50 [2] of 0.19 µM.
With `CC(=O)C[n+]1ccc(/C=C/c2cccc3ccccc23)cc1` the Ratio [1] was 8, the IC50 (Acetylcholinesterase) was 31 µM and the IC50 [2] was 3.7 µM.
For `NC(=O)C[n+]1ccc(/C=C/c2cccc3ccccc23)cc1`, the Ratio [1] was 296, the IC50 (Acetylcholinesterase) was 80 µM and the IC50 [2] was 0.27 µM.
Compound `CCOC(=O)C(C(=O)OCC)[n+]1ccc(/C=C/c2cccc3ccccc23)cc1` has a Ratio [1] of 24, an IC50 (Acetylcholinesterase) of 500 µM and an IC50 [2] of 21 µM.
Compound `NCC[n+]1ccc(/C=C/c2cccc3ccccc23)cc1` has a Ratio [1] of 16, an IC50 (Acetylcholinesterase) of 64 µM and an IC50 [2] of 3.9 µM.
For `OCCC[n+]1ccc(/C=C/c2cccc3ccccc23)cc1`, the Ratio [1] was 28, the IC50 (Acetylcholinesterase) was 36 µM and the IC50 [2] was 1.3 µM.
In the case of `O=C(O)CC[n+]1ccc(/C=C/c2cccc3ccccc23)cc1`, the Ratio [1] is reported as 25, the IC50 (Acetylcholinesterase) is reported as 1000 µM and the IC50 [2] is reported as 40 µM.
`O=C(CO)C[n+]1ccc(/C=C/c2cccc3ccccc23)cc1` showed a Ratio [1] of over 200 and an IC50 [2] of 3 µM.
For `Cc1c[n+](CCN)ccc1/C=C/c1cccc2ccccc12`, the Ratio [1] was 6, the IC50 (Acetylcholinesterase) was 30 µM and the IC50 [2] was 5 µM.
In the case of `C(=C\c1cccc2ccccc12)/c1ccncc1`, the Ratio [1] is reported as over 26, the I50 [5] is reported as “inactive” and the IC50 [2] is reported as 38 µM.
In the case of `C[n+]1ccc(/C=C/c2cccc3ccccc23)cc1`, the Ratio [1] is reported as 77, the IC50 (Acetylcholinesterase) is reported as 30 µM and the IC50 [2] is reported as 0.39 µM.
With `NC(=O)NC(=O)CBr` the IC50 [4] was 130 µM and the I50 [5] was “inactive”.
In the case of `Cc1cnccc1/C=C/c1cccc2ccccc12`, the Ratio [1] is reported as over 25, the I50 [5] is reported as “inactive” and the IC50 [2] is reported as 40 µM.
With `NCCC[n+]1ccc(/C=C/c2cccc3ccccc23)cc1` the Ratio [1] was 42, the IC50 (Acetylcholinesterase) was 220 µM and the IC50 [2] was 5.3 µM.
For `Cc1c[n+](CC(N)=O)ccc1/C=C/c1cccc2ccccc12`, the Ratio [1] was 132, the IC50 (Acetylcholinesterase) was 45 µM and the IC50 [2] was 0.34 µM.
With `NC(=O)NC(=O)C[n+]1ccc(/C=C/c2cccc3ccccc23)cc1` the Ratio [1] was 38, the IC50 (Acetylcholinesterase) was 140 µM and the IC50 [2] was 3.7 µM.
In the case of `CCOC(=O)C[n+]1ccc(/C=C/c2cccc3ccccc23)c(C)c1`, the Ratio [1] is reported as 8, the IC50 (Acetylcholinesterase) is reported as 10 µM and the IC50 [2] is reported as 1.2 µM.
In the case of `OCC[n+]1ccc(/C=C/c2cccc3ccccc23)cc1`, the Ratio [1] is reported as 40, the IC50 (Acetylcholinesterase) is reported as 68 µM and the IC50 [2] is reported as 1.7 µM.
Compound `O=C(CBr)C[n+]1ccc(/C=C/c2cccc3ccccc23)cc1` has a Ratio [1] of 4, an IC50 (Acetylcholinesterase) of 40 µM and an IC50 [2] of 10 µM.
